pIC50: −log10 of the molar value. ≈ marks a conversion by molar mass, not a printed value.
tested on: Mus musculus; test: Toxicity against CD mouse at 20 mg/kg, ip qd for 4 days; assay type: organism-based; parameters: dose 20 mg/kg, route intraperitoneal; conditions: in vivo, 96 h

Row | Structure (SMILES) | Activity
1 | CCc1ccc(/C=C2\Nc3cc(OC)cc(OC)c3C2=O)cc1 | Non-toxic

tested on: Plasmodium vinckei petteri; test: Antimalarial activity against Plasmodium vinckei petteri infected in CD mice (Mus musculus) assessed as inhibition of parasitaemia at 20 mg/kg, intraperitoneal daily for 4 days measured on day 5; assay type: functional; conditions: ip
How it was run: (§1)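 Four-day suppressive test: female CD mice (mean body weight 20 2 g) infected with 10⁶ P. vinckei petteri-infected red blood cells in RPMI on day 0. Groups of five treated intraperitoneally days 0–3 at 1, 10 or 20 mg/kg/day. Controls received RPMI alone or chloroquine (1 and 10 mg/kg). Giemsa-stained tail-blood smears, at least 5000 erythrocytes counted. Inhibition % = (control − treated parasitaemia)/control × 100.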

Row | Structure (SMILES) | inhibition in vivo at 20 mg/kg
2 | CCc1ccc(/C=C2\Nc3cc(OC)cc(OC)c3C2=O)cc1 | 0%

tested on: Plasmodium vinckei petteri; test: Antimalarial activity against Plasmodium vinckei petteri infected in CD mice (Mus musculus) assessed as inhibition of parasitaemia at 10 mg/kg, intraperitoneal daily for 4 days measured on day 5; assay type: functional; conditions: ip; how it was run: as §1

Row | Structure (SMILES) | inhibition in vivo at 10 mg/kg
3 | CCN(CC)CCCC(C)Nc1ccnc2cc(Cl)ccc12 (stereo not drawn) [CHLOROQUINE] | 100%
4 | CCc1ccc(/C=C2\Nc3cc(OC)cc(OC)c3C2=O)cc1 | 17%

tested on: Plasmodium falciparum; test: Antiplasmodial activity against Plasmodium falciparum FcB1/columbia infected in human erythrocytes; assay type: functional, organism-based; conditions: not given
How it was run: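 Blood stages cultured in human erythrocytes in RPMI 1640 with 5% human serum (Trager–Jensen, modified). Cultures were synchronized every 48 h by 5% D-sorbitol lysis. IC50 is the concentration giving 50% inhibition of parasite growth, with chloroquine as the control drug.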

Row | Structure (SMILES) | pIC50
5 | CCc1ccccc1/C=C1\Nc2cc(OC)cc(OC)c2C1=O | 4.89
6 | COc1ccc(/C=C2\Nc3cc(OC)cc(OC)c3C2=O)c(OC)c1 | 5.30
7 | COc1cc2c(c(OC)c1)C(=O)/C(=C/c1ccc(Br)cc1)N2 | 4.30
8 | COc1cc(OC)c2c(c1)O/C(=C\c1ccc(Br)cc1)C2=O | 4.30
9 | COc1cc(OC)c(/C=C2\Nc3cc(OC)cc(OC)c3C2=O)c(OC)c1 | 5.72
10 | COc1cc2c(c(OC)c1)C(=O)/C(=C/c1ccc(N3CCOCC3)cc1)N2 | 5.05
11 | CCc1ccccc1/C=C1\Oc2cc(O)cc(O)c2C1=O | 3.95
12 | O=C1/C(=C/c2ccc(O)cc2)Oc2cc(O)ccc21 | 3.89
13 | COc1cc(OC)c2c(c1)O/C(=C\c1ccc(-c3ccncc3)cc1)C2=O | 4.07
14 | COc1cc2c(c(OC)c1)C(=O)/C(=C/c1ccc(N(C)C)cc1)N2 | 5.43
15 | O=C1/C(=C/c2ccccc2)Oc2cc(O)cc(O)c21 | 4.02
16 | COc1cc2c(c(OC)c1)C(=O)/C(=C/c1cc(Cl)ccc1Cl)N2 | 5.08
17 | COc1cc(OC)c2c(c1)O/C(=C\c1ccc(C(C)(C)C)cc1)C2=O | 4.88
18 | CCc1ccc(/C=C2\Nc3cc(OC)cc(OC)c3C2=O)cc1 | 6.00
19 | COc1cc2c(c(OC)c1)C(=O)/C(=C/c1ccc(C(C)(C)C)cc1)N2 | 5.14
20 | COc1ccc(/C=C2\Oc3cc(OC)cc(OC)c3C2=O)cc1 [4,4',6-TRIMETHOXY-AURONE] | 4.96
21 | COc1cc2c(c(OC)c1)C(=O)/C(=C/c1ccc(C(C)C)cc1)N2 | 5.36
22 | C#Cc1ccc(/C=C2\Nc3cc(OC)cc(OC)c3C2=O)cc1 | 4.87
23 | COc1cc2c(c(OC)c1)C(=O)/C(=C/c1cc(C)c(C)cc1C)N2 | 5.25
24 | COc1cc2c(c(OC)c1)C(=O)/C(=C/c1c(C)cccc1C)N2 | 5.04
25 | COc1cc2c(c(OC)c1)C(=O)/C(=C/c1c(C)c(C)cc(C)c1C)N2 | 5.05

Continued, values first:

Row | pIC50 | Structure (SMILES)
26 | 3.63 | COc1cc(OC)c2c(c1)O/C(=C\c1ccc(-c3ccccc3)cc1)C2=O
27 | 4.06 | COc1cc(OC)c2c(c1)O/C(=C\c1ccc(F)cc1)C2=O
28 | 4.20 | Cc1ccc(/C=C2\Oc3cc(O)cc(O)c3C2=O)cc1
29 | 4.22 | COc1cc(OC)c2c(c1)O/C(=C\c1ccccc1)C2=O
30 | 4.55 | CCc1ccc(/C=C2\Oc3cc(O)ccc3C2=O)cc1
31 | 4.68 | CCc1ccccc1/C=C1\Oc2cc(OC)cc(OC)c2C1=O
32 | 4.77 | COc1cc2c(c(OC)c1)C(=O)/C(=C/c1ccc(Cl)cc1)N2
33 | 4.93 | CCCCc1ccc(/C=C2\Oc3cc(OC)cc(OC)c3C2=O)cc1
34 | 5.00 | COc1cc2c(c(OC)c1)C(=O)/C(=C/c1ccccc1Cl)N2
35 | 5.05 | COc1cc2c(c(OC)c1)C(=O)/C(=C/c1c(F)cccc1Cl)N2
36 | 5.17 | COc1cc2c(c(OC)c1)C(=O)/C(=C/c1ccc(SC)cc1)N2
37 | 5.39 | CCCCc1ccc(/C=C2\Nc3cc(OC)cc(OC)c3C2=O)cc1
38 | 5.44 | COc1cc2c(c(OC)c1)C(=O)/C(=C/c1ccc(C)cc1C)N2
39 | 5.72 | COc1cc2c(c(OC)c1)C(=O)/C(=C/c1cc(OC)c(OC)c(OC)c1)N2

tested on: Plasmodium vinckei petteri; test: Antimalarial activity against Plasmodium vinckei petteri infected in CD mice (Mus musculus) assessed as inhibition of parasitaemia at 1 mg/kg, intraperitoneal daily for 4 days measured on day 5; assay type: functional; conditions: ip; how it was run: as §1

Row | Structure (SMILES) | inhibition in vivo at 1 mg/kg
40 | CCN(CC)CCCC(C)Nc1ccnc2cc(Cl)ccc12 (stereo not drawn) [CHLOROQUINE] | 0%
41 | CCc1ccc(/C=C2\Nc3cc(OC)cc(OC)c3C2=O)cc1 | 3%

tested on: Plasmodium vinckei petteri; test: Antimalarial activity against Plasmodium vinckei petteri infected in CD mice (Mus musculus) assessed as inhibition of parasitaemia dosed daily for 4 days measured on day 5; assay type: functional; conditions: not given; how it was run: as §1

Row | Structure (SMILES) | ED50
42 | CCN(CC)CCCC(C)Nc1ccnc2cc(Cl)ccc12 (stereo not drawn) [CHLOROQUINE] | 5000 µg/mL (≈ 15.6 mM)
43 | CCc1ccc(/C=C2\Nc3cc(OC)cc(OC)c3C2=O)cc1 | > 20 mg/kg

Reference: ChEMBL document CHEMBL1212855, “1-Azaaurones derived from the naturally occurring aurones as potential antimalarial drugs” (Bioorg Med Chem, 2010)
